Data published in publication PMC4706624 (International Journal for Parasitology: Drugs and Drug …, 2015).
Where “and” joins values, the source holds several entries; their conditions need not be identical. Identical values can stand only once. Entries after “also recorded” stand apart in the source; their conditions may differ. One block for each compound: values may come before it.

What was measured:
[1] = molecular target: T1, PvENT1 (Plasmodium vivax, UniProt A5K8B0); experiment: Inhibition of [3H]uridine uptake into PvENT1-expressing yeast; assay type: cell-based; conditions: for fold lower IC50 of PvENT1 than PfENT1: PvENT1 vs PfENT1
T1 sequence (A5K8B0 1-416): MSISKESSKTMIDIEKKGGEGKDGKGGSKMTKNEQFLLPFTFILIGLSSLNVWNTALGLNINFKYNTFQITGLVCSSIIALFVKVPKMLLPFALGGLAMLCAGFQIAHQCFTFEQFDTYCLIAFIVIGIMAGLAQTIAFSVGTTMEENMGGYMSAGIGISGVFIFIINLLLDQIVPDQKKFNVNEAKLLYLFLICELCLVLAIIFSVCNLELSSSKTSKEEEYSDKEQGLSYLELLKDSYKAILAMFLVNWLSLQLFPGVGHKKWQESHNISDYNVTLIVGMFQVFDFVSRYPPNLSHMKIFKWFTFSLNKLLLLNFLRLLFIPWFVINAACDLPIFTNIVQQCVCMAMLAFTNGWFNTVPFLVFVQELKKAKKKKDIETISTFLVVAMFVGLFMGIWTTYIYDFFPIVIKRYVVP

[2] = molecular target: T1, PvENT1; experiment: Inhibition of [3H]adenosine uptake into PvENT1-expressing yeast; assay type: cell-based
[3] = system: PvENT1-expressing purine auxotrophic yeast; experiment: Growth of PvENT1-expressing purine auxotrophic yeast with a sole purine source; assay type: cell-based; conditions: Saccharomyces cerevisiae, read-out: growth EC50
In short: (§1)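 Yeast strain was MATa his3Δ1 leu2Δ0 met15Δ0 ura3Δ0 fui1Δ::KanMX4 ade2Δ::hphNT1 carrying pCM189 (empty or PvENT1). Cells grown to mid-log in SDM-adenine were washed three times in water, diluted to 4 × 10^6 cells/mL, and added 1:1 to adenine or adenosine serially diluted in 2× purine-free SDM.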

[4] = system: empty vector (EV) purine auxotrophic yeast; experiment: Growth of empty vector; assay type: cell-based, Saccharomyces cerevisiae
In short: as §1

[5] = system: PfENT1; conditions: read-out: PfENT1 IC50; ref Riegelhaupt et al., 2010a; cited from earlier work
[6] = system: hENT1; conditions: ref Griffiths et al., 1997, Baldwin et al., 2004, cited from earlier work
[7] = IC50 for inhibition of [^3H]Adenosine by indicated pyrimidine, 50 nM [3H]adenosine, 15 min, PvENT1-expressing yeast, mean ± SD
[8] = [^3H]Adenosine uptake inhibition IC50, hENT1 inhibitors and toxic purine analogs, 50 nM [3H]adenosine, concentrations up to 20 mM, mean ± SD, n = 3
[9] = IC50 for inhibition of [^3H]Uridine by indicated purine, 250 nM [3H]uridine, 15 min, PvENT1-expressing yeast, mean ± SD
[10] = IC50 for inhibition of [^3H]substrate uptake by the indicated purine, WT, Table 4, WT PvENT1, radiolabel [3H]adenosine (#)
[11] = hENT1 inhibitors and toxic purine analogs, 50 nM [3H]adenosine, concentrations up to 20 mM, mean ± SD, n = 3
[12] = read-out: [^3H]Adenosine uptake inhibition IC50, hENT1 inhibitors and toxic purine analogs, 50 nM [3H]adenosine, concentrations up to 20 mM, mean ± SD, n = 3

IC50 [2, 7]: 183 ± 53 µM
Structure (SMILES): Cc1cn([C@H]2C[C@H](O)[C@@H](CO)O2)c(=O)[nH]c1=O [Thymidine]

IC50 [2, 7]: 564 ± 145 µM
Structure (SMILES): Cc1c[nH]c(=O)[nH]c1=O [Thymine]

IC50 [2, 7]: 3390 ± 1170 µM
Structure (SMILES): O=c1cc[nH]c(=O)[nH]1 [Uracil]

IC50 [2, 7]: 1730 ± 809 µM
Structure (SMILES): O=c1ccn([C@@H]2O[C@H](CO)[C@@H](O)[C@H]2O)c(=O)[nH]1 [Uridine]

IC50 [1, 9]: 2550 ± 189 µM
Structure (SMILES): O=c1[nH]c(=O)c2[nH]cnc2[nH]1 [Xanthine]

IC50 [1, 9]: 4310 ± 2870 µM
Structure (SMILES): O=c1[nH]c(=O)c2ncn([C@@H]3O[C@H](CO)[C@@H](O)[C@H]3O)c2[nH]1 [Xanthosine]

The remaining lines, values behind:

Structure (SMILES): Nc1nc2c(ncn2[C@H]2C[C@H](O)[C@@H](CO)O2)c(=O)[nH]1 [2-deoxyguanosine]
IC50 ([1]; read-out: IC50 for inhibition of [^3H]Uridine by indicated purine, 250 nM [3H]uridine, 15 min, PvENT1-expressing yeast, mean ± SD): 20.5 ± 4.8 µM

Structure (SMILES): O=c1[nH]c(=O)n([C@@H]2O[C@H](CO)[C@@H](O)[C@H]2O)cc1F [5-Fluorouridine (5-FUrd), 5-Fluorouridine]
IC50 [2, 7]: 1770 ± 302 µM
IC50 ([2]; IC50 for inhibition of [^3H]adenosine uptake, 50 nM [3H]adenosine): 1700 µM

Structure (SMILES): Sc1ncnc2nc[nH]c12 [6-mercaptopurine]
IC50 [2, 8]: 160 µM and 158 µM

Structure (SMILES): Nc1ncnc2[nH]cnc12 [Adenine]
EC50 [3]: 27 ± 2 µM
IC50 [1, 9]: 1430 ± 736 µM
IC50 of nucleobase relative to the corresponding nucleoside ([1]; PvENT1-expressing yeast): one order of magnitude higher
EC50 ([4]; Saccharomyces cerevisiae, read-out: growth EC50): 39 ± 2 µM

Structure (SMILES): Nc1ncnc2c1ncn2[C@@H]1O[C@H](CO)[C@@H](O)[C@H]1O [Adenosine]
EC50 [3]: 394 ± 85 µM
IC50 [1, 9]: 142 ± 34 µM
IC50 ([1]; IC50 for inhibition of [^3H]substrate uptake by the indicated purine, WT, Table 4, WT PvENT1, radiolabel [3H]uridine): 167 ± 52 µM
fold lower IC50 of PvENT1 than PfENT1 [1]: 4–5 fold
IC50 [5]: ~650 µM
growth EC50 ([4]; EV yeast, liquid media, sole purine source): failed to grow

Structure (SMILES): Nc1cc[nH]c(=O)n1 [Cytosine]
IC50 [2, 7]: 6140 ± 1030 µM
effect on radiolabel uptake into PvENT1-expressing yeast (in words) ([2]; [3H]adenosine uptake for pyrimidines): slight inhibition

Structure (SMILES): OCCN(CCO)c1nc(N2CCCCC2)c2nc(N(CCO)CCO)nc(N3CCCCC3)c2n1 [Dipyridamole, dipyridamole]
PvENT1 IC50 relative to hENT1 ([2]; PvENT1 vs human ENT1): 1000 fold
IC50 [2, 8]: ~40 µM and 40 µM
concentration range inhibiting hENT1 [6]: 5 to 20 nM

Structure (SMILES): Nc1nc2nc[nH]c2c(=O)[nH]1 [Guanine]
IC50 [1, 9]: 6340 ± 2950 µM

Structure (SMILES): Nc1nc2c(ncn2[C@@H]2O[C@H](CO)[C@@H](O)[C@H]2O)c(=O)[nH]1 [Guanosine]
IC50 [1, 9]: 14.9 ± 1.4 µM

Structure (SMILES): O=c1[nH]cnc2nc[nH]c12 [Hypoxanthine]
IC50 [2, 10]: 141 ± 24 µM
IC50 [1, 9]: 99 ± 30 µM
fold lower IC50 of PvENT1 than PfENT1 [1]: 4–5 fold
IC50 [5]: ~480 µM

Structure (SMILES): OC[C@H]1O[C@@H](n2cnc3c(O)ncnc32)[C@H](O)[C@@H]1O [Inosine]
IC50 [2, 10]: 5 ± 4 µM
IC50 [1, 9]: 3.8 ± 1.4 µM

Structure (SMILES): O=[N+]([O-])c1ccc(CSc2ncnc3c2ncn3C2OC(CO)C(O)C2O)cc1 (stereo not drawn) [NBMPR, 4-nitrobenzylthioinosine]
[^3H]Adenosine uptake inhibition IC50 [2, 11]: did not inhibit; also recorded: not sensitive
[^3H]Adenosine uptake inhibition IC50 ([2]; hENT1 inhibitors and toxic purine analogs, 50 nM [3H]adenosine, concentrations up to 20 mM, mean ± SD, n = 3, listed as 4-nitrobenzylthioinosine (NBMPR)): no effect
IC50 [2, 12]: > 20000 µM
concentrations inhibiting hENT1 ([6]; in words): sub-nanomolar

Structure (SMILES): Nc1ncnc2c1ccn2[C@@H]1O[C@H](CO)[C@@H](O)[C@H]1O [Tubercidin, tubercidin (7-deaza-adenosine)]
[^3H]Adenosine uptake inhibition IC50 [2, 11]: failed to inhibit
IC50 [2, 12]: > 20000 µM
